Data set [1] addresses T1, 3-oxo-5-alpha-steroid 4-dehydrogenase 2 (Homo sapiens) (UniProt P31213).
T1 sequence (whole entry): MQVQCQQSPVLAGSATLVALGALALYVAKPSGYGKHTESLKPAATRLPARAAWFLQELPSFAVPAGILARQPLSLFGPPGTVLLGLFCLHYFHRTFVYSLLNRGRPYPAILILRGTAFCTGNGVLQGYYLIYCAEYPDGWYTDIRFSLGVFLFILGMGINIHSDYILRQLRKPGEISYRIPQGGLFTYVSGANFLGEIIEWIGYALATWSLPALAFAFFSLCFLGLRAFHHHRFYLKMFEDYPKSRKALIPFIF
The data set can be described thus: Inhibition of human type-2 5-alpha reductase expressed in HEK293 cells using [3H]-androstenedione as substrate at 10 uM after 30 mins by HPLC analysis. The class given is cell-based. The method in brief:
(§1)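 Lysates of 80% confluent HEK293 cells stably expressing human type I or type II cDNA (pRcCMV), sonicated in 300 mM saccharose, 5 mM Tris-HCl, 0.1 mM EDTA. Final 500 nM androstenedione with [3H]androstenedione, NADPH-regenerating system (0.55 mM NADP, 5 mM glucose-6-phosphate, G6PDH), 2% DMSO; 30 min, 37 °C. Ether-extracted; conversion quantified by radio-HPLC on C8.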

In data set [2] the test system is Rattus norvegicus. As to the kind of experiment: Toxicity in Wistar rat assessed as mortality at 1 mg/kg, po qd for 14 days measured on day 15. The class given is organism-based. More on the design: dose 1 mg/kg, route oral. The following applies: in vivo, 336 h. The method in brief: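 Mature male Wistar rats, acclimatised one month, dosing begun after 9 weeks. Compound suspended in 0.50% carboxymethylcellulose sodium and given orally at 5 ml/kg once daily for 14 days. Vehicle-only control group, 5 animals per group. Mortality recorded over treatment. Rats weighed and killed under ether anaesthesia on day 15, 24 h after the last dose.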

Data set [3] has as its system Rattus norvegicus. The data set can be described thus: Anti-benign prostatic hyperplasia activity in Wistar rat assessed as reduction of ventral prostate weight gain at 1 mg/kg, po qd for 14 days measured on day 15. The class given is functional, Prostate gland. More on the design: scale not given: the % may be the effect or the level left. In outline:
(§2)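 Mature male Wistar rats, acclimatised one month, dosed orally once daily for 14 days with suspension in 0.50% carboxymethylcellulose at 5 ml/kg; vehicle controls; 5 rats/group. Killed under ether on day 15, 24 h after last dose; organs dissected free of fat and connective tissue, weighed, expressed per 100 g body weight. Mean ± SEM; one-way ANOVA with Dunnett's test.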

The test system of data set [4] is Rattus norvegicus. The data set can be described thus: Anti-benign prostatic hyperplasia activity in Wistar rat assessed as reduction of testis weight gain per 100 gram of body weight at 1 mg/kg, po qd for 14 days measured on day 15. The class given is functional. The method in brief:
as §2

The test system of data set [5] is Rattus norvegicus. As to the kind of experiment: Anti-benign prostatic hyperplasia activity in Wistar rat assessed as reduction of adrenal weight gain per 100 gram of body weight at 1 mg/kg, po qd for 14 days measured on day 15. Format: functional. The method in brief: as §2
Data set [6] concerns Rattus norvegicus. The data set can be described thus: Anti-benign prostatic hyperplasia activity in Wistar rat assessed as reduction of seminal vesicle weight gain per 100 gram of body weight at 1 mg/kg, po qd for 14 days measured on day 15. The class given is functional. In outline:
as §2

For data set [7], the system named is Rattus norvegicus. The data set can be described thus: Anti-benign prostatic hyperplasia activity in Wistar rat assessed as reduction of vas deferens weight gain at 1 mg/kg, po qd for 14 days measured on day 15. The class given is functional. More on the design: scale not given: the % may be the effect or the level left. In outline:
as §2

Data set [8] concerns the target T2, 3-oxo-5-alpha-steroid 4-dehydrogenase 1 (Homo sapiens) (UniProt P18405).
T2 sequence (whole entry): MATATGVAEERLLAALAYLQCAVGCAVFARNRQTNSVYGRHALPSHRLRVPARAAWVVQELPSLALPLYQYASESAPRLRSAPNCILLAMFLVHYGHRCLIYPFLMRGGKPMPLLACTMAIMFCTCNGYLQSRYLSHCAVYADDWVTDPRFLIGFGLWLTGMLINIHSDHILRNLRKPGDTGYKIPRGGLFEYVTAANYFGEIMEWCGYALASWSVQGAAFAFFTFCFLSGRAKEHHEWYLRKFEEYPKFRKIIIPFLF
As to the kind of experiment: Inhibition of human type-1 5-alpha reductase expressed in HEK293 cells using [3H]-androstenedione as substrate at 2 uM after 30 mins by HPLC analysis. The class given is cell-based. In outline:
as §1

Data set [9] relates to Rattus norvegicus. As to the kind of experiment: Anti-benign prostatic hyperplasia activity in Wistar rat assessed as reduction of epididymis weight gain at 1 mg/kg, po qd for 14 days measured on day 15. Format: functional. More on the design: scale not given: the % may be the effect or the level left. In outline: as §2
Data set [10] concerns Rattus norvegicus. As to the kind of experiment: Anti-benign prostatic hyperplasia activity in Wistar rat assessed as reduction of liver weight gain per 100 gram of body weight at 1 mg/kg, po qd for 14 days measured on day 15. Format: functional. The method in brief: as §2
For data set [11], the system named is Rattus norvegicus. As to the kind of experiment: Anti-benign prostatic hyperplasia activity in Wistar rat assessed as reduction of body weight gain at 1 mg/kg, po qd for 14 days measured on day 15. Format: functional. More on the design: scale not given: the % may be the effect or the level left. In outline:
as §2

For data set [12], the system named is Rattus norvegicus. The data set can be described thus: Anti-benign prostatic hyperplasia activity in Wistar rat assessed as reduction of dorsal prostate weight gain at 1 mg/kg, po qd for 14 days measured on day 15. The class given is functional, Prostate gland. More on the design: scale not given: the % may be the effect or the level left. The method in brief: as §2

Data set [13] concerns the target T2, 3-oxo-5-alpha-steroid 4-dehydrogenase 1 (Homo sapiens). The data set can be described thus: Inhibition of human type-1 5-alpha reductase expressed in HEK293 cells using [3H]-androstenedione as substrate at 10 uM after 30 mins by HPLC analysis. The class given is cell-based. In outline:
as §1

The source of these data is ChEMBL document CHEMBL2169861, “Synthesis and biological evaluation of novel unsaturated carboxysteroids as human 5α-reductase inhibitors: a legitimate approach” (Eur J Med Chem, 2012).

`CN1C(=O)CC[C@H]2[C@@H]3CC=C4C=C(C#N)CC[C@]4(C)[C@H]3CC[C@@]21C`: the inhibition in data set [1] is 13.5%; in data set [8], 64%; in data set [13], 93%. Further, the Activity entry is reported as “Non-toxic” in data set [2]; 6.72% in data set [3]; 932.988 mg in [4]; 21.311 mg in [5]; 223.05 mg in [6]; 14.58% in data set [7]. For the same compound, the Activity in data set [9] is on record as 10.11%; in data set [10] it was 4.861 g; in data set [11] it was 6.767%; in [12], -8.07%.
